This is an account of results in ChEMBL document CHEMBL3098077, “Discovery of novel antitumor dibenzocyclooctatetraene derivatives and related biphenyls as potent inhibitors of NF-κB signaling pathway” (Bioorg Med Chem, 2014).

Active and inactive are the calls of the source. The rule behind the calls is not given here. Bounds are passed on as bounds.

One test concerns DU-145. Kind of test: Cytotoxicity against human DU145 cells by SRB assay. Type of test: functional. The method, boiled down: (§1)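 SRB growth assay; GI50 taken as molar concentration giving 50% tumor cell growth inhibition. Paclitaxel run as positive control. KBvin is a P-gp-expressing epidermoid carcinoma of the nasopharynx line.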
(Sulforhodamine B stains cellular protein and so reports cell mass.)

Test [1] is described as follows: (§2) Inhibition of LPS-induced NF-kappaB activation in mouse RAW264.7 cells treated 30 mins before LPS challenge measured after 6 hrs by luciferase reporter gene assay. In kind it is cell-based. The method, boiled down:
(§3)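 RAW264.7 cells stably carrying an NF-κB-driven firefly luciferase reporter, seeded at 10^4 cells/well and attached overnight. Pretreated 30 min with compound, then stimulated with LPS 1 μg/mL for 6 h; cells lysed and luciferase activity measured. Compounds screened at 10 μM; those above 98% inhibition were tested at serial concentrations for IC50, alongside BAY 11-7082 as positive control.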
(In general: A reporter such as luciferase makes a cellular process visible.)

The next test relates to A549. The experiment in a line: Cytotoxicity against human A549 cells by SRB assay. In kind it is functional. The method, boiled down: as §1
A short description of test [2]: Cytotoxicity against human KBVIN cells by SRB assay. In kind it is functional. The procedure, abridged: as §1
Another test concerns KB. Kind of test: Cytotoxicity against human KB cells by SRB assay. Type of test: functional. The method, boiled down:
as §1

For test [3], the system named is RAW264.7. Kind of test: Inhibition of LPS-induced NF-kappaB activation in mouse RAW264.7 cells at 20 uM treated 30 mins before LPS challenge measured after 6 hrs by luciferase reporter gene assay. In kind it is cell-based.
Test [4] deals with RAW264.7. The experiment in a line: Antinflammatory activity in mouse RAW264.7 cells assessed as inhibition of LPS-induced nitric oxide production at 20 uM treated 30 mins before LPS challenge measured after 18 hrs by Griess assay. Type of test: functional, cell-based. The method, boiled down: (§4)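 RAW264.7 cells seeded in dishes, attached overnight, pretreated 30 min with compound (test compound at 0.6, 1.25 and 2.5 μM; reference inhibitor at 20 μM), then stimulated with LPS 1 μg/mL for 18 h. Medium collected and centrifuged; supernatant nitrite reacted with Griess reagents I and II, absorbance read at 540 nm as measure of NO.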
(The Griess reaction detects nitrite, a stable product of nitric oxide.)

The test system of test [5] is RAW264.7. The experiment in a line: Inhibition of NF-kappaB-mediated IkappaBalpha degradation in LPS-induced mouse RAW264.7 cells treated 30 mins before LPS challenge measured after 15 mins by Western blot analysis. In kind it is cell-based. The procedure, abridged: (§5)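 RAW264.7 cells in dishes, attached overnight, pretreated 30 min with compound (test compound at 2.5, 5, 10 μM; reference inhibitor at 20 μM), then given LPS 1 μg/mL for 15 min. Total protein in RIPA buffer with protease/phosphatase inhibitors, used for IκB-α; nuclear extract used for p65. Western blot: SDS-PAGE, PVDF, primary antibody overnight at 4 °C, peroxidase secondary 1 h at room temperature, chemiluminescence.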

Test [6] deals with RAW264.7. Described as §2. Type of test: cell-based. The procedure, abridged: as §3
For test [7], the system named is RAW264.7. The experiment in a line: Inhibition of LPS-induced NF-kappaB activation in mouse RAW264.7 cells at 10 uM treated 30 mins before LPS challenge measured after 6 hrs by luciferase reporter gene assay. Type of test: cell-based. The method, boiled down:
as §3

The subject of test [8] is RAW264.7. Kind of test: Antinflammatory activity in mouse RAW264.7 cells assessed as inhibition of LPS-induced nitric oxide production at 2.5 uM treated 30 mins before LPS challenge measured after 18 hrs by Griess assay. Type of test: functional, cell-based. The method, boiled down:
as §4

Test [9] deals with Transcription factor p65 (Mus musculus) (UniProt Q04207). Kind of test: Inhibition of LPS-induced NF-kappaB p65 translocation into nucleus in mouse RAW264.7 cells treated 30 mins before LPS challenge measured after 15 mins by Western blot analysis. Type of test: cell-based. The procedure, abridged: as §5
Chain of Transcription factor p65 (Mus musculus) (Q04207 whole entry): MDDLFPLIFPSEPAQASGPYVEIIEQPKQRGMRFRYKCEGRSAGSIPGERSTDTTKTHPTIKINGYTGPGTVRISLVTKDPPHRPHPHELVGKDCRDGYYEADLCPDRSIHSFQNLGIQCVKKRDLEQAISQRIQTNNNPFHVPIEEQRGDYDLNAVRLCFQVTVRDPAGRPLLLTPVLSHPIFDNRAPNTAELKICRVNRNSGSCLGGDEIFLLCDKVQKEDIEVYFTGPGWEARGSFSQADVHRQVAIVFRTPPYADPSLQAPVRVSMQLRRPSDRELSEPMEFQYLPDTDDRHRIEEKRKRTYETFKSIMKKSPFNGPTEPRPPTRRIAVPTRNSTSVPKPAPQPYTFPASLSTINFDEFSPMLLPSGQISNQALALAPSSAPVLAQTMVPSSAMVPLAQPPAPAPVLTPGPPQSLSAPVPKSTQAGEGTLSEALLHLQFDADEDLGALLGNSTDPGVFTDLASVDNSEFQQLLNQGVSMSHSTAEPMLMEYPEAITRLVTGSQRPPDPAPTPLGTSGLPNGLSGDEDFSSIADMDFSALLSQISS

For `COc1cc2cc3c(=O)[nH]c(=O)c-3cc3cc(OC)c(OC)c(OC)c3c2cc1OC`, the GI50 (in general, the concentration that inhibits growth by half) with DU-145 came to 11.3 µM; in the test on A549, 10.1 µM; in test [2] it was 10.8 µM; with KB, 10.1 µM. Moreover, in [1], half-maximal inhibition (IC50) was put at 0.52 µM.

Take `CCOC(=O)/C(C#N)=C/c1ccccc1-c1c(/C=C(\C#N)C(=O)OCC)cc(OC)c(OC)c1OC`: the GI50 in the test with DU-145 came to 8.08 µM; in the test on A549 it was 7.02 µM; in [2], 8.45 µM; in the test on KB, 6.53 µM. Moreover, in [1], the midpoint of inhibition, the IC50, lay at 3.02 µM.

With `CCOC(=O)/C(C#N)=C/c1cc(OC)c(OC)cc1-c1c(/C=C(\C#N)C(=O)OCC)cc(OC)c(OC)c1OC`, the GI50 with DU-145 is 13.1 µM; with A549, 13.8 µM; in test [2], 15.1 µM; in the test on KB, greater than 36 µM. For the same molecule, in test [1], the IC50 (in general, the concentration needed to halve the response being measured) worked out at 3.75 µM.

In the case of `COC(=O)C1=C/c2cc3c(cc2-c2c(cc(OC)c(OC)c2OC)/C=C\1C(=O)OC)OCO3`, the GI50 in the test with A549 came to 14.5 µM; in test [2] it was 15.4 µM; with KB, 14 µM.

As to `COc1cc2c(c(OC)c1OC)-c1cc3c(cc1/C=C(C(=O)O)\C(C(=O)O)=C/2)OCO3`, the GI50 (in the test with DU-145; with A549; in [2]; in the test with KB) was greater than 20 µM throughout.

Regarding `CCOC(=O)/C(C#N)=C/c1ccccc1-c1c(C(=O)OC)cc(OC)c(OC)c1OC`, the GI50 (with DU-145; in the test with A549; in [2]; with KB) was greater than 40 µM each time.

In the case of `COc1cc(/C=C/[N+](=O)[O-])c(-c2ccccc2/C=C/[N+](=O)[O-])c(OC)c1OC`, the GI50 in the test with DU-145 was 2.09 µM; in the test on A549, 3.07 µM; in [2], 4.6 µM; in the test on KB it was 2.58 µM. Also, inhibition in test [1] was half-maximal at 1.78 µM (IC50).

In the case of `Cc1ccc(S(=O)(=O)/C=C/C#N)cc1`, it took 1.72 µM to reach half-maximal inhibition in [1] (IC50). In addition, the inhibition result with RAW264.7 [3] and in the test with RAW264.7 [4] was “Active” in each case.

For `CC(=O)O[C@H]1C(=O)[C@@]2(C)[C@H]([C@H](OC(=O)c3ccccc3)[C@]3(O)C[C@H](OC(=O)[C@H](O)[C@@H](NC(=O)c4ccccc4)c4ccccc4)C(C)=C1C3(C)C)[C@]1(OC(C)=O)CO[C@@H]1C[C@@H]2O` [PACLITAXEL], the GI50 in the test with DU-145 is 0.006 µM; in the test with A549, 0.0076 µM; in test [2], 1.8 µM; in the test with KB, 0.008 µM.

`COc1cc(/C=C(/C)[N+](=O)[O-])c(-c2ccccc2/C=C(/C)[N+](=O)[O-])c(OC)c1OC` had an IC50 in [1] of 0.75 µM.

Regarding `COc1c2c(cc(/C=C(\C)[N+](=O)[O-])c1-c1ccccc1/C=C(\C)[N+](=O)[O-])OCO2`, the GI50 in the test on DU-145 came to 5.02 µM; in the test on A549 it was 4.02 µM; in test [2] it was 12.3 µM; in the test on KB it was 13.1 µM. The molecule also displayed an IC50 in test [1] of 1.61 µM.

For `COC(=O)C1=C/c2cc(OC)c(OC)cc2-c2c(cc(OC)c(OC)c2OC)/C=C\1C(=O)OC`, in the test on DU-145, the inhibition entry was “inactive”. Moreover, the GI50 (in the test with A549; in test [2]; in the test with KB) was greater than 20 µM throughout.

On to `COc1cc2cc3c(=O)[nH]c(=O)c-3cc3cc4c(cc3c2c(OC)c1OC)OCO4`, for which the GI50 with DU-145 was determined as 1.43 µM; with A549, 1.38 µM; in test [2], 1.45 µM; in the test with KB it was 1.47 µM. Moreover, the inhibition result (with RAW264.7 [5]; with RAW264.7 [6]; in test [9]) was “Dose-dependent effect” in each case. Also, the IC50 in [1] amounted to 0.52 µM. In addition, the inhibition entry with RAW264.7 [7] and in the test with RAW264.7 [8] was “Active” throughout.

Consider `COc1cc(C=C(C#N)C#N)c(-c2cc3c(cc2C=C(C#N)C#N)OCO3)c(OC)c1OC`, for which the GI50 with DU-145 is 19.7 µM; in the test with A549, greater than 40 µM; in test [2], greater than 40 µM; in the test with KB, greater than 40 µM.

`COc1cc(C=C(C#N)C#N)c(-c2ccccc2C=C(C#N)C#N)c(OC)c1OC`: the GI50 (with DU-145; with A549; in test [2]; in the test with KB) was greater than 40 µM throughout.

Turning to `COc1cc(/C=C/[N+](=O)[O-])c(-c2cc3c(cc2/C=C/[N+](=O)[O-])OCO3)c(OC)c1OC`, the GI50 worked out at 9.09 µM with DU-145, 8.95 µM in the test with A549, 8.6 µM in [2] and 5.49 µM in the test on KB. In [1], the IC50 was 1.72 µM.

On to `COc1cc(/C=C(\C)[N+](=O)[O-])c(-c2c(/C=C(\C)[N+](=O)[O-])cc(OC)c(OC)c2OC)cc1OC`, for which the 50% growth inhibitory concentration (GI50) in the test on DU-145 was found to be 6.75 µM; with A549 it was 5.23 µM; in [2], 7.22 µM; in the test with KB, 13.5 µM. In addition, the midpoint of inhibition in [1], the IC50, lay at 2.16 µM.

For `COc1cc2cc3c(=O)[nH]c(=O)c-3cc3ccccc3c2c(OC)c1OC`, the GI50 in the test on DU-145 came out at 2.34 µM; in the test with A549, 2.31 µM; in [2] it was 2.07 µM; in the test on KB, 2.67 µM. The same molecule registered an IC50 in [1] of 1.02 µM.

For `COc1cc(/C=C(\C)[N+](=O)[O-])c(-c2ccccc2/C=C(\C)[N+](=O)[O-])c2c1OCO2`, the GI50 in the test with DU-145 was determined as 19.8 µM; in the test with A549, 13.9 µM; in [2], 18.7 µM; in the test with KB it was 18 µM. Moreover, in test [1], the midpoint of inhibition, the IC50, lay at 0.81 µM.

Regarding `COc1cc(C=C(C#N)C#N)c(-c2c(C=C(C#N)C#N)cc(OC)c(OC)c2OC)cc1OC`, the GI50 in the test with DU-145 was 10.1 µM; in the test with A549 it was 18 µM; in test [2] it was 15.9 µM; with KB, 23.2 µM. In test [1], this molecule yielded an IC50 of 4.16 µM.

On to `COC(=O)c1cc(OC)c(OC)c(OC)c1-c1ccccc1C=C(C#N)C#N`, for which the GI50 in the test on DU-145 stood at 21.9 µM; with A549, 42 µM; in test [2] it was 20.6 µM; in the test on KB, 36.2 µM.

In the case of `COc1cc(/C=C(\C)[N+](=O)[O-])c(-c2cc3c(cc2/C=C(\C)[N+](=O)[O-])OCO3)c(OC)c1OC`, the GI50 with DU-145 came to 1.51 µM; in the test on A549 it was 0.87 µM; in [2], 1.27 µM; in the test with KB, 0.72 µM. Moreover, the IC50 in test [1] was found to be 0.9 µM.

As to `CCOC(=O)/C(C#N)=C/c1cc2c(cc1-c1c(/C=C(\C#N)C(=O)OCC)cc(OC)c(OC)c1OC)OCO2`, the GI50 (in the test with DU-145; in the test with A549; in [2]; in the test on KB) was greater than 22 µM each time.

`COC(=O)c1cc(OC)c(OC)c(OC)c1-c1ccccc1/C=C(\C)[N+](=O)[O-]`: the GI50 is 6.56 µM with DU-145, 6.2 µM in the test with A549, 6.17 µM in test [2] and 6.95 µM in the test with KB. Moreover, in [1], the IC50 came to 1.61 µM.
